Here are results for 19 molecules from ChEMBL document CHEMBL4004879, “Synthesis of extended conjugated indolyl chalcones as potent anti-breast cancer, anti-inflammatory and antioxidant agents” (Bioorg Med Chem Lett, 2017).

Series [1] can be described thus: Antioxidant activity assessed as inhibition of DPPH radical generation at 1 mM after 30 mins relative to control. In kind it is functional. The method in brief:
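1 ml of compound (1 mM) mixed with 3.0 ml DPPH (0.5 mmol/L in methanol). Absorbance at 517 nm after 30 min at 37 °C. % scavenging = (A control − A sample)/A control × 100, with control being DPPH alone. Ascorbic acid as standard; mean of two replicates.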
For orientation: Loss of DPPH colour is used to gauge radical scavenging.

Series [2] in a line: Antioxidant activity assessed as inhibition of superoxide radical generation at 1 mM after 5 mins by NBT reduction assay relative to control. It is filed as functional. Summed up:
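1 ml NBT solution ([…]), 1 ml NADH ([…]) and 1 ml compound (1 mM) mixed, all in phosphate buffer pH 7.4. Reaction started with 1 ml PMS ([…]), then incubated 25 °C for 5 min. Absorbance at 560 nm against blank; % inhibition from control and sample absorbances. Ascorbic acid standard; mean of two replicates.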

A short description of series [3]: Antioxidant activity assessed as inhibition of nitric oxide radical generation at 1 mM using sodium nitroprusside after 150 mins by Griess assay relative to control. In kind it is functional. The method in brief:
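NO generated from 1 ml 10 mM sodium nitroprusside mixed with 1 ml of 1 mM compound in phosphate buffer (0.2 M, pH 7.4). Incubated 25 °C for 150 min, then mixed with 1.0 ml Griess reagent (1% sulphanilamide, 0.1% naphthylethylenediamine dichloride, 2% phosphoric acid). Absorbance read at 546 nm; % inhibition from control and sample absorbances. Ascorbic acid standard; mean of two replicates.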

Another series relates to MCF7. Briefly: Cytotoxicity against human MCF7 cells after 48 hrs by SRB assay. Particulars: MCF7, 48 h; for CC50: read-out: LC50 (the source's name). In kind it is functional. Summed up: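 MCF-7 cells grown in RPMI-1640 with 10% FCS at 37 °C, 5% CO2. Cells with >97% viability (trypan blue) seeded and grown one day, then exposed to several concentrations for 48 h, in triplicate. Fixed with TCA at 4 °C for 1 h, stained with 0.4% SRB, bound dye dissolved in 0.01 M Tris pH 10.4, OD read at 540 nm. GI50 obtained by regression; TGI and LC50 from Ti/Tz.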

Series [4] is described as follows: Antiinflammatory activity assessed as inhibition of heat-induced egg albumin denaturation at 1 mM after 15 mins relative to control. In kind it is functional. Summed up: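 Egg albumin from fresh hen's egg (0.4 ml) in PBS pH 6.4 with test solution (1 mM), 10 ml total; water as control. Incubated 37±2 °C for 15 min, then heated 70 °C for 5 min. After cooling, absorbance read at 660 nm against vehicle blank. Diclofenac sodium 1 mM as reference. % inhibition of denaturation calculated from test and control absorbances.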

The test system of another series is Vero. Kind of series: (§1) Cytotoxicity against African green monkey Vero cells after 48 hrs by SRB assay. Particulars: chlorocebus sabaeus, vero, 48 h. In kind it is cell-based. Background: In SRB staining, fixed cells bind dye roughly in proportion to their protein.
A short description of series [5]: as §1. It is filed as cell-based. The following applies: chlorocebus sabaeus, Vero cells.

Counter-ions that a name gives are not always drawn.

A word on the inhibition: it is the change of the read-out against control, counted positive when it falls. What is called GI50 is the concentration that inhibits growth by half. What is called TGI is the concentration at which net growth stops. Usually LC50 stands for the concentration that kills 50% of the test population. As to `COc1cc(/C(Cl)=C/C=C(\C#N)C(=O)c2c[nH]c3ccccc23)cc(OC)c1OC`, the inhibition in series [1] was 21.1%; in series [2], 59.1%; in series [3], 73.3%; in series [4], 86.2%. Moreover, the GI50 in the series with MCF7 stood at 4 µM. Moreover, the TGI in the series with MCF7 is 94.3 µM; in the series on Vero, 35.9 µM. The CC50 with MCF7 is over 100 µM. Further, in the series on Vero, the LC50 was 54.2 µM. In series [5], the 50% growth inhibitory concentration (GI50) at 48 h stood at 16.2 µM.

For the molecule `N#C/C(=C\C=C(/Cl)c1ccc(Br)cc1)C(=O)c1c[nH]c2ccc(Br)cc12`, the inhibition in series [1] is 15.8%; in series [2], 83.6%; in series [3] it was 67.5%; in series [4], 90.8%. The GI50 in the series on MCF7 is over 100 µM. The same molecule returned a TGI in the series on MCF7 of over 100 µM. Also, the CC50 in the series on MCF7 was over 100 µM.

For `COc1ccc2[nH]cc(C(=O)/C(C#N)=C/C=C(\Cl)c3ccc(Br)cc3)c2c1`, the inhibition was determined as 40.8% in series [1], 54.5% in series [2], 76.7% in series [3] and 88.1% in series [4]. The GI50 with MCF7 amounted to 79.9 µM. The molecule also yielded a concentration for total growth inhibition (TGI) in the series on MCF7 of over 100 µM. The CC50 in the series on MCF7 was over 100 µM.

On to `COc1ccc(/C(Cl)=C/C=C(\C#N)C(=O)c2c[nH]c3ccc(Br)cc23)cc1OC`, for which the inhibition is 11.8% in series [1], 80.9% in series [2], 57.5% in series [3] and 21.1% in series [4]. For the same molecule, it took 31.9 µM to inhibit growth with MCF7 by half (GI50). In addition, the TGI with MCF7 is over 100 µM; in the series with Vero it was 38.4 µM. For the same molecule, the CC50 in the series on MCF7 was over 100 µM. Also, the LC50 in the series on Vero was 51.8 µM. Moreover, growth in series [5] was halved (GI50 at 48 h) at 8.2 µM.

`Cc1[nH]c2ccccc2c1C(=O)/C(C#N)=C/C=C(\Cl)c1ccc(Br)cc1`: the inhibition was 15.8% in series [1], 69.1% in series [2], 78.3% in series [3] and 85.3% in series [4]. The molecule further yielded a GI50 in the series on MCF7 of 73.9 µM. Moreover, net growth in the series on MCF7 stopped (TGI) at 73.8 µM. The CC50 with MCF7 is over 100 µM.

Turning to `COc1ccc(/C(Cl)=C/C=C(\C#N)C(=O)c2c[nH]c3ccccc23)cc1`, the inhibition in series [1] worked out at 23.4%; in series [2], 61.3%; in series [3], 76.9%; in series [4], 80.2%. In addition, the 50% growth inhibitory concentration (GI50) with MCF7 was determined as 47.3 µM. In the series on MCF7, this molecule had a TGI of over 100 µM. In addition, in the series on MCF7, the CC50 was over 100 µM.

For the molecule `N#C/C(=C\C=C(/Cl)c1ccc(Br)cc1)C(=O)c1c[nH]c2ccccc12`, the inhibition in series [1] came to 18.4%; in series [2], 65.5%; in series [3] it was 76.7%; in series [4], 38.5%. This molecule also had a GI50 with MCF7 of 72.5 µM. In the series with MCF7, this molecule came in with a TGI of 81.5 µM. For the same molecule, the CC50 with MCF7 is over 100 µM.

With `COc1ccc(/C(Cl)=C/C=C(\C#N)C(=O)c2c[nH]c3ccc(Br)cc23)cc1`, the inhibition in series [1] is 15.6%; in series [2] it was 62.2%; in series [3], 56.2%; in series [4], 78.2%. The same molecule had a GI50 in the series on MCF7 of 80.3 µM. Further, the total growth inhibition concentration (TGI) in the series on MCF7 is over 100 µM. In addition, the CC50 with MCF7 is over 100 µM.

On to `COc1ccc(/C(Cl)=C/C=C(\C#N)C(=O)c2c(C)[nH]c3ccccc23)cc1OC`, for which the inhibition in series [1] turned out to be 22.4%; in series [2] it was 66.4%; in series [3], 75.8%; in series [4] it was 79.8%. Moreover, in the series on MCF7, growth was halved (GI50) at 29.6 µM. The TGI in the series on MCF7 was found to be 93 µM; in the series on Vero, 41.1 µM. In addition, the CC50 in the series with MCF7 was over 100 µM. This molecule also registered an LC50 in the series on Vero of 65.9 µM. This molecule yielded a GI50 at 48 h in series [5] of 11.8 µM.

For `O=C(O)Cc1ccccc1Nc1c(Cl)cccc1Cl`, in series [4], the inhibition amounted to 90.2%.

For the molecule `COc1ccc(/C(Cl)=C/C=C(\C#N)C(=O)c2c[nH]c3ccccc23)cc1OC`, the inhibition in series [1] was 15.8%; in series [2], 63.6%; in series [3], 75%; in series [4], 85.3%. In the series with MCF7, this molecule gave a GI50 of 44.2 µM. In the series with MCF7, this molecule showed a TGI of over 100 µM. For the same molecule, the CC50 in the series with MCF7 was over 100 µM.

On to `COc1cc(/C(Cl)=C/C=C(\C#N)C(=O)c2c[nH]c3ccc(Br)cc23)cc(OC)c1OC`, for which the inhibition in series [1] stood at 26.3%; in series [2] it was 50%; in series [3] it was 36.7%; in series [4], 90.8%. The molecule further gave a GI50 in the series on MCF7 of 30.8 µM. For the same molecule, the TGI amounted to 96.5 µM in the series on MCF7 and 22.1 µM in the series on Vero. Further, the CC50 in the series on MCF7 is over 100 µM. The molecule further displayed an LC50 in the series on Vero of 41.5 µM. In addition, in series [5], the GI50 at 48 h is 7.6 µM.

Regarding `COc1ccc2[nH]cc(C(=O)/C(C#N)=C/C=C(\Cl)c3cc(OC)c(OC)c(OC)c3)c2c1`, the inhibition is 46% in series [1], 50% in series [2], 68.3% in series [3] and 84.4% in series [4]. In the series on MCF7, this molecule registered a GI50 of 39.2 µM. The TGI in the series on MCF7 was over 100 µM; in the series with Vero it was 12.1 µM. In the series with MCF7, the CC50 was over 100 µM. In the series on Vero, the LC50 was determined as 45.2 µM. For the same molecule, in series [5], halving of growth (GI50 at 48 h) required 9.5 µM.

As for `COc1ccc(/C(Cl)=C/C=C(\C#N)C(=O)c2c(C)[nH]c3ccccc23)cc1`, the inhibition in series [1] was 34.2%; in series [2], 63.1%; in series [3] it was 74%; in series [4], 83.1%. Moreover, in the series on MCF7, it took 56.7 µM to inhibit growth by half (GI50). This molecule gave a TGI in the series on MCF7 of over 100 µM. Further, the CC50 with MCF7 was over 100 µM.

Take `COc1ccc(/C(Cl)=C/C=C(\C#N)C(=O)c2c[nH]c3ccc(OC)cc23)cc1`: the inhibition in series [1] was 16.7%; in series [2] it was 60.7%; in series [3], 41.6%; in series [4], 79.5%. For the same molecule, in the series on MCF7, it took 87.1 µM to inhibit growth by half (GI50). The molecule also returned a TGI with MCF7 of over 100 µM. The CC50 with MCF7 is over 100 µM.

With `COc1cccc2c1C(=O)c1c(O)c3c(c(O)c1C2=O)C[C@@](O)(C(=O)CO)C[C@@H]3O[C@H]1C[C@H](N)[C@H](O)[C@H](C)O1` [DOXORUBICIN HYDROCHLORIDE], in the series with MCF7, the 50% growth inhibitory concentration (GI50) is under 0.1 µM, total growth inhibition (TGI) required 11 µM and the CC50 is 97.1 µM. In the series on Vero, this molecule returned an LC50 of 52.6 µM and a total growth inhibition concentration (TGI) of over 10 µM. The GI50 at 48 h in series [5] worked out at 19 µM.

Take `O=C1O[C@H]([C@@H](O)CO)C(O)=C1O`: the results for the inhibition in series [1], in series [2] and in series [3] were 44.2%, 74.1% and 42.6%, respectively.

With `COc1cc(/C(Cl)=C/C=C(\C#N)C(=O)c2c(C)[nH]c3ccccc23)cc(OC)c1OC`, the inhibition was 14.5% in series [1], 58.2% in series [2], 74.2% in series [3] and 80.7% in series [4]. In the series on MCF7, this molecule yielded a GI50 of under 0.1 µM. The values for the TGI in the series on MCF7 and in the series on Vero were 83.7 µM and 42.6 µM, respectively. For the same molecule, the CC50 in the series with MCF7 is over 100 µM. This molecule also gave an LC50 in the series with Vero of 68.3 µM. Besides, growth in series [5] was halved (GI50 at 48 h) at 12.4 µM.

With `COc1ccc2[nH]cc(C(=O)/C(C#N)=C/C=C(\Cl)c3ccc(OC)c(OC)c3)c2c1`, the inhibition in series [1] was determined as 34.2%; in series [2], 58.2%; in series [3], 74.2%; in series [4], 87.2%. Moreover, in the series on MCF7, it took 44.9 µM to inhibit growth by half (GI50). In the series on MCF7, this molecule came in with a concentration for total growth inhibition (TGI) of over 100 µM. Further, the CC50 in the series with MCF7 is over 100 µM.
